What was measured:
[1] = target: Proto-oncogene tyrosine-protein kinase Src (Homo sapiens) (UniProt P12931); experiment: Inhibition of recombinant human full-length N-terminal His6-tagged Src expressed in Sf21 insect cells at 100 nM using poly (Glu, Tyr)4:1 as substrate measured after 1 hr by ELISA relative to control
Outline: (§1)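 ELISA kinase assay: recombinant kinase added to wells precoated with poly(Glu,Tyr)4:1 and incubated with compound in reaction buffer containing 5 μM ATP, 37 °C for 1 h; wells then washed before antibody detection.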

[2] = target: Activated CDC42 kinase 1 (Homo sapiens) (UniProt Q07912); experiment: Inhibition of recombinant human N-terminal GST-tagged ACK1 (1 to 389 residues) expressed in baculovirus infected Sf21 insect cells at 100 nM using poly (Glu, Tyr)4:1 as substrate measured after 1 hr by ELISA relative to control
Outline: (§2)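 Recombinant kinase was incubated with compound in reaction buffer containing 5 μM ATP, in wells precoated with poly(Glu,Tyr) 4:1, for 1 h at 37 °C. Phosphorylation was detected by ELISA.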

[3] = target: Fibroblast growth factor receptor 3 (Homo sapiens, UniProt P22607); experiment: Inhibition of recombinant human N-terminal His6-tagged FGFR3 (447 to 761 residues) expressed in baculovirus infected Sf21 insect cells at 1000 nM using poly (Glu, Tyr)4:1 as substrate measured after 1 hr by ELISA relative to control; outline: as §2
[4] = target: Tyrosine-protein kinase ITK/TSK (Homo sapiens) (UniProt Q08881); experiment: Inhibition of recombinant human N-terminal His6-tagged ITK (352 to 617 residues) expressed in baculovirus infected Sf21 insect cells at 1000 nM using poly (Glu, Tyr)4:1 as substrate measured after 1 hr by ELISA relative to control; outline: as §1
[5] = Elimination half life in Sprague-Dawley rat at 2 mg/kg, iv administered […] by LC-MS/MS analysis; format: ADME, organism-based; conditions: in vivo, read-out: beta t1/2 (converted)
Outline: (§3)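 Male SD rats (200 ± 20 g) were fasted 12 h with free access to water, n = 3 per group. One group received 2 mg/kg iv in DMSO/EtOH/PEG300/saline (5/5/40/50). The other received 5 mg/kg by oral gavage in DMSO/HPMC (5/95). Femoral-vein plasma was taken at 15–1440 min, methanol-precipitated with internal standard, and measured by LC–MS/MS. Noncompartmental analysis; AUC by trapezoidal method.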

[6] = target: Tyrosine-protein kinase ABL1 (Homo sapiens) (UniProt P00519); experiment: Inhibition of recombinant human N-terminal His6-tagged Abl (27 to end residues) expressed in baculovirus infected Sf21 insect cells at 100 nM using poly (Glu, Tyr)4:1 as substrate measured after 1 hr by ELISA relative to control; outline: as §2
[7] = target: Fibroblast growth factor receptor 4 (Homo sapiens, UniProt P22455); experiment: Inhibition of recombinant human N-terminal His6-tagged FGFR4 (442 to 755 residues) expressed in baculovirus infected Sf21 insect cells using poly (Glu, Tyr)4:1 as substrate measured after 1 hr by ELISA; outline: as §1
[8] = target: Receptor tyrosine-protein kinase erbB-2 (Homo sapiens) (UniProt P04626); experiment: Inhibition of recombinant Erbb2 (unknown origin) at 100 nM using poly (Glu, Tyr)4:1 as substrate measured after 1 hr by ELISA relative to control; outline: as §2
[9] = target: Insulin-like growth factor 1 receptor (Homo sapiens) (UniProt P08069); experiment: Inhibition of recombinant human N-terminal His6-tagged IGF1R (959 to end residues) expressed in baculovirus infected Sf21 insect cells at 1000 nM using poly (Glu, Tyr)4:1 as substrate measured after 1 hr by ELISA relative to control; outline: as §1
[10] = target: Fibroblast growth factor receptor 2 (Homo sapiens, UniProt P21802); experiment: Inhibition of recombinant human N-terminal His6-tagged FGFR2 (456 to 770 residues) expressed in baculovirus infected Sf21 insect cells using poly (Glu, Tyr)4:1 as substrate measured after 1 hr by ELISA; outline: as §2
[11] = Cmax in Sprague-Dawley rat at 5 mg/kg, po administered via gavage by LC-MS/MS analysis; format: ADME, organism-based; set-up: dose 5 mg/kg, route oral; conditions: in vivo; outline: as §3
[12] = target: Macrophage colony-stimulating factor 1 receptor (Homo sapiens, UniProt P07333); experiment: Inhibition of recombinant CSF1R (unknown origin) using poly (Glu, Tyr)4:1 as substrate measured after 1 hr by ELISA
[13] = target: Focal adhesion kinase 1 (Homo sapiens) (UniProt Q05397); experiment: Inhibition of recombinant human N-terminal His6-tagged FAK (411 to 686 residues) expressed in baculovirus infected Sf21 insect cells at 100 nM using poly (Glu, Tyr)4:1 as substrate measured after 1 hr by ELISA relative to control; outline: as §2
[14] = target: Vascular endothelial growth factor receptor 1 (Homo sapiens) (UniProt P17948); experiment: Inhibition of recombinant human VEGFR1 expressed in Spodoptera frugiperda insect cells at 1000 nM using poly (Glu, Tyr)4:1 as substrate measured after 1 hr by ELISA relative to control; outline: as §1
[15] = target: Proto-oncogene tyrosine-protein kinase receptor Ret (Homo sapiens) (UniProt P07949); experiment: Inhibition of recombinant human N-terminal GST-tagged RET (658 to end residues) expressed in baculovirus infected Sf21 insect cells at 1000 nM using poly (Glu, Tyr)4:1 as substrate measured after 1 hr by ELISA relative to control; outline: as §2
c-KIT = c-KIT (Homo sapiens, UniProt P10721); experiment: Inhibition of recombinant human N-terminal GST-tagged c-KIT (544 to end residues) expressed in baculovirus infected Sf21 insect cells at 1000 nM using poly (Glu, Tyr)4:1 as substrate measured after 1 hr by ELISA relative to control; conditions: probe poly (Glu, Tyr)4:1; outline: as §2
[16] = target: Tyrosine-protein kinase BTK (Homo sapiens) (UniProt Q06187); experiment: Inhibition of recombinant human full-length N-terminal His6-tagged BTK expressed in baculovirus infected Sf21 insect cells at 100 nM using poly (Glu, Tyr)4:1 as substrate measured after 1 hr by ELISA relative to control; outline: as §1
[17] = Volume of distribution at steady state in Sprague-Dawley rat at 2 mg/kg, iv administered […] by LC-MS/MS analysis; format: ADME, organism-based; conditions: in vivo, read-out: Vdss
Outline: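 Male SD rats (200 ± 20 g), fasted 12 h, n = 3; single intravenous dose of 2 mg/kg in DMSO/EtOH/PEG300/saline (5/5/40/50). Femoral vein blood at 15–1440 min; plasma precipitated with methanol containing internal standard, assayed by LC–MS/MS; noncompartmental analysis (MRT = AUMC/AUC, Vss = CL × MRT).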

Sequence of Vascular endothelial growth factor receptor 1 (Homo sapiens) (P17948 whole entry): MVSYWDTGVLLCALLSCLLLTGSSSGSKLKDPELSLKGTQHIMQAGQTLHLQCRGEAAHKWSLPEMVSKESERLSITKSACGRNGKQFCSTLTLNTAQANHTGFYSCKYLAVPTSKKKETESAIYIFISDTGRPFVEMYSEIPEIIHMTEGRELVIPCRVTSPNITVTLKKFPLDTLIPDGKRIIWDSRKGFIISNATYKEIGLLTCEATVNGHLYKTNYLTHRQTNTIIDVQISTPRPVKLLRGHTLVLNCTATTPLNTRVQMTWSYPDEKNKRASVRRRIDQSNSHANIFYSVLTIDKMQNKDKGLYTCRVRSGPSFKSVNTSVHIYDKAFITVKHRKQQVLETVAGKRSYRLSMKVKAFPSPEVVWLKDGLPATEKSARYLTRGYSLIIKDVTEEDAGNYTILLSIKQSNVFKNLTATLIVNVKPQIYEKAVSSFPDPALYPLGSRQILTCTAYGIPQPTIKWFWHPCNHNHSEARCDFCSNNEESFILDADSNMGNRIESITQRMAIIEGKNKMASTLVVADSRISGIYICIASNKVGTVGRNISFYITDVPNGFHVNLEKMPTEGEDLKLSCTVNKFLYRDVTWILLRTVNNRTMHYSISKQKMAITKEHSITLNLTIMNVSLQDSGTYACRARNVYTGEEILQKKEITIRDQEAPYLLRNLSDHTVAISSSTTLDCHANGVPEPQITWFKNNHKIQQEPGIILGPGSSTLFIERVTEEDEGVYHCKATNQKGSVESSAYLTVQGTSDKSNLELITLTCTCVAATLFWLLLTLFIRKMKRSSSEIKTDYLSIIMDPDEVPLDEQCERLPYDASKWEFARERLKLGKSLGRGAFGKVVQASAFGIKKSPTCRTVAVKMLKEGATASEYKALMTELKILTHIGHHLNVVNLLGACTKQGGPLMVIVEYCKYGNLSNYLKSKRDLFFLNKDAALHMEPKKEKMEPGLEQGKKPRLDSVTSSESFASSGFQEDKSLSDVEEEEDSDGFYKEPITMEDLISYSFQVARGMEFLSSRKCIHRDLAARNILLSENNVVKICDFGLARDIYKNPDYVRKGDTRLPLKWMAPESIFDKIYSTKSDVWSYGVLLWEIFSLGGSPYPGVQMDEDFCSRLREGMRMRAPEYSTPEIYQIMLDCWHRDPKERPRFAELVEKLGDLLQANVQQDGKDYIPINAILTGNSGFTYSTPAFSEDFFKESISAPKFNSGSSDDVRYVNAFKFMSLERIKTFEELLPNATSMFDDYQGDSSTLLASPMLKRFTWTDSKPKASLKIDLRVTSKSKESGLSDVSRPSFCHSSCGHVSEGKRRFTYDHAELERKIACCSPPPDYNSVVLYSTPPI
Sequence of Tyrosine-protein kinase ITK/TSK (Homo sapiens) (Q08881 whole entry, the tested form may be a part): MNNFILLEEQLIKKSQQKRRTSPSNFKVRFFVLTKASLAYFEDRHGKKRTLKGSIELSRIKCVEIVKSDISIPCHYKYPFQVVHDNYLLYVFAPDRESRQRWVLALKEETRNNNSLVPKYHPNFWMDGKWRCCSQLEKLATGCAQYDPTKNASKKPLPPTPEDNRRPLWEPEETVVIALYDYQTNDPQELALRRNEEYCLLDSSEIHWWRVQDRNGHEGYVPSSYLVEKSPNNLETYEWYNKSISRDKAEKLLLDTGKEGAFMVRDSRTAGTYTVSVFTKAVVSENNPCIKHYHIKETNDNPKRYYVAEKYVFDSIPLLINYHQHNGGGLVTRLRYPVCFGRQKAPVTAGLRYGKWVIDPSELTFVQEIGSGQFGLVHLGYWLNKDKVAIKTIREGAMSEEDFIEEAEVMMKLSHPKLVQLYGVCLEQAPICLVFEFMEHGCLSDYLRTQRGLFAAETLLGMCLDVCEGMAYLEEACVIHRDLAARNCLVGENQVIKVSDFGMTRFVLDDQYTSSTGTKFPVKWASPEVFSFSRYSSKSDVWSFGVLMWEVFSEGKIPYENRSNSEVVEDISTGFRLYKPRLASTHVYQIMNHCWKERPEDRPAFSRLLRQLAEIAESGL
Sequence of Tyrosine-protein kinase BTK (Homo sapiens) (Q06187 whole entry): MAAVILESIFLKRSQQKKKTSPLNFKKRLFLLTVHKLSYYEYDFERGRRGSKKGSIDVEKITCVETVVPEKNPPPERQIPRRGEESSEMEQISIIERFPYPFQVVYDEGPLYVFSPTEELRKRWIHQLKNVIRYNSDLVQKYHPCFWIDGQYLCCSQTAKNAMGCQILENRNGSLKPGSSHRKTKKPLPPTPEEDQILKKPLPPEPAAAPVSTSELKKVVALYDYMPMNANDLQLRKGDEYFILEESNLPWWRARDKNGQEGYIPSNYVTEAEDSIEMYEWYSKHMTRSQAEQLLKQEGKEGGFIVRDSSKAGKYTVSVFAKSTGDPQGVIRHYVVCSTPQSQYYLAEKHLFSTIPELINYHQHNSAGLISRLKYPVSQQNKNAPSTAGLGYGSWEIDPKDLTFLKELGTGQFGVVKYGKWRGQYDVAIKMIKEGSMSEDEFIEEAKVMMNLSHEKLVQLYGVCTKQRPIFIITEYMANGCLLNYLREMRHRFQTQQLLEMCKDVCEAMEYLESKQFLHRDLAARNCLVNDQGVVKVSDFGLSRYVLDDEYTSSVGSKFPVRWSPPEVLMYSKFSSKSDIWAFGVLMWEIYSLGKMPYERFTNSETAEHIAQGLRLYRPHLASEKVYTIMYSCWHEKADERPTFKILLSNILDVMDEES
Sequence of Focal adhesion kinase 1 (Homo sapiens) (Q05397 2-1052 limits assumed): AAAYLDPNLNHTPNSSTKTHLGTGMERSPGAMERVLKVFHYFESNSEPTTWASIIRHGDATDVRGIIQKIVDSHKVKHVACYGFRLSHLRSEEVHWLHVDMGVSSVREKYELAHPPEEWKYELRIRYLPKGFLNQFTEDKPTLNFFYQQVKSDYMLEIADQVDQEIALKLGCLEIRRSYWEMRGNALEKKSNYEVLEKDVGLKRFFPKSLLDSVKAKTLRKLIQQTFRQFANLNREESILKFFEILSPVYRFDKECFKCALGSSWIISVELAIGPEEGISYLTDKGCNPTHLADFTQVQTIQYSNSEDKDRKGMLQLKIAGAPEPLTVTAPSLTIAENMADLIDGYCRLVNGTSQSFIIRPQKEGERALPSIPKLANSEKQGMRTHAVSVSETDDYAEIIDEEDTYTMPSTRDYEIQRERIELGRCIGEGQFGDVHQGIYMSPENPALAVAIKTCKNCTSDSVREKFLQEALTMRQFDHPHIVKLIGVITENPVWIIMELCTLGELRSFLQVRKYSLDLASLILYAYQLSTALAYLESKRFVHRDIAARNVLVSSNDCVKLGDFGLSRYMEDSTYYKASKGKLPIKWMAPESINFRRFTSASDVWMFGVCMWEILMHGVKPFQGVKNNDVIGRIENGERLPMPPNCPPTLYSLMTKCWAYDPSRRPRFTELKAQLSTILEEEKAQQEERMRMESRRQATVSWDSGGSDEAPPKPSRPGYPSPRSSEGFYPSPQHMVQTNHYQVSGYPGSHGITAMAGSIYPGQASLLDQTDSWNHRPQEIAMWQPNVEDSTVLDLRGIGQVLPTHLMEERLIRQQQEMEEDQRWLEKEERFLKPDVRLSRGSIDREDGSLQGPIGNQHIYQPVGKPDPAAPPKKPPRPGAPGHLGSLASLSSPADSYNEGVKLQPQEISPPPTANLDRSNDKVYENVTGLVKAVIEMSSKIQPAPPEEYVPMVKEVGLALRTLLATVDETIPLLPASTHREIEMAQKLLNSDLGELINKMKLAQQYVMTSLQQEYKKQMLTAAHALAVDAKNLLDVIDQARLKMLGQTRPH
Sequence of Proto-oncogene tyrosine-protein kinase receptor Ret (Homo sapiens) (P07949 whole entry): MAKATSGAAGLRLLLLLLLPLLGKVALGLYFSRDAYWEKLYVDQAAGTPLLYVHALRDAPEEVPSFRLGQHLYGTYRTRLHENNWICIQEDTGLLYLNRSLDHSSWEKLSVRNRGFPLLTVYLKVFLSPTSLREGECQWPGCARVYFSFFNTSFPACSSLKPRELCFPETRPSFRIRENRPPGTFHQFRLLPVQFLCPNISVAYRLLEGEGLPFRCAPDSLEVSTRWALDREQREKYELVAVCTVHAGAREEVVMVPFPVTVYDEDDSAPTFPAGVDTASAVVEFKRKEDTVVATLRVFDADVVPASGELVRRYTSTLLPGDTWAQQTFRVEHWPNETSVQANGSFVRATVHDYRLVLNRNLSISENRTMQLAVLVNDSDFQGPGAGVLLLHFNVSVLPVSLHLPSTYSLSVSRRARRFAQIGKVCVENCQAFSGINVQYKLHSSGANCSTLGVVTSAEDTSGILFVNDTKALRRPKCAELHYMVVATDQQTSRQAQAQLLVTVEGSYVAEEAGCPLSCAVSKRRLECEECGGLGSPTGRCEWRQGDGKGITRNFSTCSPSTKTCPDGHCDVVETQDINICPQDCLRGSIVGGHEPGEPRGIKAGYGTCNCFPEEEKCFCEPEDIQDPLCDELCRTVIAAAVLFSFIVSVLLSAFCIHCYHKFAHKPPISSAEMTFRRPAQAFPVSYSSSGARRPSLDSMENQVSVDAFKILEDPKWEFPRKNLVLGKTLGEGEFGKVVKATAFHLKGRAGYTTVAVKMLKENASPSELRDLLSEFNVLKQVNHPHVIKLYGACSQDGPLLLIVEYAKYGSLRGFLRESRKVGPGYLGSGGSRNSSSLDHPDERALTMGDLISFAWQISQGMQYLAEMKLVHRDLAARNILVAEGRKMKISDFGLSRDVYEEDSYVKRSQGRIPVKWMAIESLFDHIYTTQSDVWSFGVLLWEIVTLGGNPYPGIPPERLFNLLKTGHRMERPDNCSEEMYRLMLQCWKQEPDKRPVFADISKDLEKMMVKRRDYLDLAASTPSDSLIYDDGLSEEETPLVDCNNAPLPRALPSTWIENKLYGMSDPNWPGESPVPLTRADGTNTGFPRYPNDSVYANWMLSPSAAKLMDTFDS

Cc1ccc(C(=O)Nc2ccc(Cl)cc2)cc1C#Cc1cc(-c2cnn(C)c2)cnc1N
inhibition [1]: 61.7% | inhibition [2]: 10.3% | inhibition [3]: 2.3% | inhibition [4]: 7.4% | half-life [5]: 3.33 h | inhibition [6]: 82.1% | IC50 [7]: > 1000 nM | inhibition [8]: 8.8% | inhibition [9]: 0% | IC50 [10]: > 1000 nM | Cmax [11]: 166 ng/mL | IC50 [12]: 0.7 nM | inhibition [13]: 14.7% | inhibition [14]: 89.8% | inhibition [15]: 96.6% | inhibition at 1 h, 1 µM (c-KIT): 98.2% | inhibition [16]: 0% | Vd [17]: 6.34 L/kg

— ChEMBL document CHEMBL4321879, “Novel Class of Colony-Stimulating Factor 1 Receptor Kinase Inhibitors Based on an o-Aminopyridyl Alkynyl Scaffold as Potential Treatment for Inflammatory Disorders” (J Med Chem, 2020)
